Results: ChEMBL document CHEMBL4613305, “Chiral Separation, X-ray Structure, and Biological Evaluation of a Potent and Reversible Dual Binding Site AChE Inhibitor” (ACS Med Chem Lett, 2020)

Key:
[1] = molecular target: Cholinesterases; ACHE & BCHE (Homo sapiens) (UniProt P06276+P22303); test: Selectivity index, ratio of IC50 for human BChE to IC50 for human AChE; assay type: protein assay
Acetylcholinesterase [2] = molecular target: T1, Acetylcholinesterase (Homo sapiens, UniProt P22303); test: Inhibition of human AChE using acetylthiocholineiodide as substrate measured for every 30 sec for 5 mins by Ellman's method
T1 sequence (P22303 whole entry): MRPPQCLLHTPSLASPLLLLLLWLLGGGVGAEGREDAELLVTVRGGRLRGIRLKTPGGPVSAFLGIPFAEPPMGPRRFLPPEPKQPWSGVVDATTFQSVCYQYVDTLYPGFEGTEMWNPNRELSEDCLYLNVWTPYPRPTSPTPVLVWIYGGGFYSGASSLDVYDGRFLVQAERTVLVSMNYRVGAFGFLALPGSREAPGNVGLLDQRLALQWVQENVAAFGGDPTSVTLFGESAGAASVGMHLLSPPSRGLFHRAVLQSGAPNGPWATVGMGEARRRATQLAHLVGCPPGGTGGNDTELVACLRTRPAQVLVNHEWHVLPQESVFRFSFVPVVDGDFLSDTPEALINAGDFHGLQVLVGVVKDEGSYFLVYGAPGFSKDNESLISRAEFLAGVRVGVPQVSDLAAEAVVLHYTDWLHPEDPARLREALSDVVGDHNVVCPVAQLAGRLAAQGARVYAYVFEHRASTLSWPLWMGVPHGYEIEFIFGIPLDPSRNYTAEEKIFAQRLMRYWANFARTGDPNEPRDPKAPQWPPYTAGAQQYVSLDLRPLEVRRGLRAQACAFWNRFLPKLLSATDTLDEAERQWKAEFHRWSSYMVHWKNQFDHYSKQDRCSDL

Acetylcholinesterase [3] = molecular target: T1, Acetylcholinesterase; test: Mixed type inhibition of human AChE using acetylthiocholineiodide as substrate measured for every 30 sec for 5 mins by Ellman's method
Cholinesterase [4] = molecular target: T2, Cholinesterase (Homo sapiens, UniProt P06276); test: Inhibition of human BChE using butyrylthiocholineiodide as substrate measured for every 30 sec for 5 mins by Ellman's method
T2 sequence (P06276 whole entry): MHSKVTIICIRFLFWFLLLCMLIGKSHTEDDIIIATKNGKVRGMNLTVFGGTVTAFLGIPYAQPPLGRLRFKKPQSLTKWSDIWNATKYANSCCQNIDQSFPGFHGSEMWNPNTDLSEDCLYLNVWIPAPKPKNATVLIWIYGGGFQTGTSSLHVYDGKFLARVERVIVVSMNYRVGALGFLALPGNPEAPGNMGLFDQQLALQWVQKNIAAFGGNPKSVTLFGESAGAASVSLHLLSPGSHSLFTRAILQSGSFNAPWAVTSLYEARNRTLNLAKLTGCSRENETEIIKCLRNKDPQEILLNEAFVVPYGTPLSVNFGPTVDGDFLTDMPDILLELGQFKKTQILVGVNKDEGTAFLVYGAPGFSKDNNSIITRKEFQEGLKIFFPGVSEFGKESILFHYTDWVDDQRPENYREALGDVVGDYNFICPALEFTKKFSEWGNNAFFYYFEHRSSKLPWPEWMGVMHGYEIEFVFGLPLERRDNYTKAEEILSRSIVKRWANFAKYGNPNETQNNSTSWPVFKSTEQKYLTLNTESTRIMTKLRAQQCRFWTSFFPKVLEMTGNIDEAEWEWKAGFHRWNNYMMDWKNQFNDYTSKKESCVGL
Method in brief: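 Values are mean ± SEM of three independent experiments.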

[5] = Apparent permeability across basolateral to apical side in MDCK-MDR1 cells at 75 uM incubated for 2 hrs by UV-spectroscopy; assay type: ADME, cell-based, Canis lupus familiaris; details: dog
Method in brief: (§1)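 MDCK-MDR1 monolayers expressing the P-gp efflux system. Apparent permeability (Papp) was measured in both directions: apical to basolateral, and basolateral to apical. Efflux ratio = Papp BL/Papp AP. Values are mean ± SEM of three independent experiments.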

[6] = Cytotoxicity against MDCK-MDR1 cells assessed as cell viability at 100 uM incubated for 72 hrs by MTT assay relative to control; assay type: ADME, cell-based, Canis lupus familiaris; details: dog, read-out: Activity
[7] = Cytotoxicity against human HepG2 cells assessed as cell viability at 20 to 100 uM incubated for 2 hrs by MTT assay relative to control; assay type: cell-based; details: read-out: Activity
Method in brief: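 HepG2 human liver cancer cells were exposed to 20–100 μM for 2 h. Viability was read by MTT reduction, expressed as % of untreated control cells in DMEM. Values are mean ± SEM of six replicates. Difference from control was tested by Student's t test (p < 0.01).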

[8] = Cytotoxicity against MDCK-MDR1 cells assessed as cell viability at 100 uM incubated for 24 hrs by MTT assay relative to control; assay type: ADME, cell-based, Canis lupus familiaris; details: dog, read-out: Activity
[9] = Apparent permeability across apical to basolateral side in MDCK-MDR1 cells at 75 uM incubated for 2 hrs by UV-spectroscopy; assay type: ADME, cell-based, Canis lupus familiaris; details: dog; method in brief: as §1
MDCK-MDR1 = test: Cytotoxicity against MDCK-MDR1 cells assessed as cell viability incubated for 72 hrs by MTT assay relative to control; assay type: ADME, cell-based; details: Canis lupus familiaris, MDCK-MDR1, 72 h
[10] = Efflux ratio of apparent permeability across basolateral to apical side to apical to basolateral side in MDCK-MDR1 cells at 75 uM incubated for 2 hrs by UV-spectroscopy; assay type: ADME, cell-based, Canis lupus familiaris; details: dog
Method in brief: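 MDCK-MDR1 monolayers expressing the P-gp efflux system. Apparent permeability was measured in both directions, apical→basolateral and basolateral→apical. Efflux ratio calculated as Papp BL / Papp AP. Papp values are mean ± SEM of three independent experiments.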

Acetylcholinesterase [11] = molecular target: T1, Acetylcholinesterase; test: Potency index, ratio of Ki of donepezil to Ki of compound for mixed type inhibition of human AChE using acetylthiocholineiodide as substrate measured for every 30 sec for 5 mins by Ellman's method
Cholinesterase [12] = molecular target: T2, Cholinesterase; test: Inhibition of human BChE using butyrylthiocholineiodide as substrate at 10 uM measured for every 30 sec for 5 mins by Ellman's method relative to control
Method in brief: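 Single-concentration test, reported as % inhibition at 10 μM. Values are mean ± SEM of three independent experiments.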

Cholinesterases; ACHE & BCHE (Homo sapiens), sequence (P06276 whole entry, looked up): as the sequence (P06276 whole entry) above
Cholinesterases; ACHE & BCHE (Homo sapiens), sequence (P22303 whole entry, looked up): as the sequence (P22303 whole entry) above

Row | Structure (SMILES) | IC50 (Acetylcholinesterase [2]) [nM] | Ki (Acetylcholinesterase [3]) [nM] | IC50 (Cholinesterase [4]) [µM] | other results
1 | COc1cc2cc(NC(=O)[C@@H]3CCC[C@H](NCc4ccccc4)C3)c(=O)oc2cc1OC | 19.2 | 19.1 | 14.1 | Ratio IC50 [1]: 730
2 | COc1cc2cc(NC(=O)CCCNCc3ccccc3)c(=O)oc2cc1OC | 748 | – | 0.181 | –
3 | COc1cc2cc(NC(=O)[C@H]3CCC[C@@H](NCc4ccccc4)C3)c(=O)oc2cc1OC (racemic) [listing 1 of 2 here] | 36.5 | 46.6 | 6.25 | Papp B→A at 2 h, 75 µM [5]: 8.4 ×10⁻⁶ cm/s; viability at 72 h, 100 µM [6]: 37%; viability at 2 h, up to 100 µM [7]: 80 to 90%; viability at 24 h, 100 µM [8]: 60%; Papp A→B at 2 h, 75 µM [9]: 37 ×10⁻⁶ cm/s; IC50 (MDCK-MDR1): 30 µM; efflux ratio at 2 h, 75 µM [10]: 0.22
4 | COc1cc2cc(NC(=O)[C@H]3CCC[C@@H](NCc4ccccc4)C3)c(=O)oc2cc1OC (racemic) [listing 2 of 2 here] | – | – | – | Ratio Ki (Acetylcholinesterase [11]): 4
5 | COc1cc2cc(NC(=O)[C@H]3CCC[C@@H](NCc4ccccc4)C3)c(=O)oc2cc1OC | 380 | 93.4 | 2.33 | –
6 | COc1cc2cc(NC(=O)C3CCN(Cc4ccccc4)CC3)c(=O)oc2cc1OC | 223 | – | – | inhibition (Cholinesterase [12]): 21%
7 | CN1C(=O)CN=C(c2ccccc2)c2cc(Cl)ccc21 [DIAZEPAM] | – | – | – | efflux ratio at 2 h, 75 µM [10]: 0.7
